Measured values taken from ChEMBL document CHEMBL3992522, “Antileishmanial Activity of Pyrazolopyridine Derivatives and Their Potential as an Adjunct Therapy with Miltefosine” (J Med Chem, 2017).

System: Mus musculus
Assay: Increase in iNOS mRNA expression level in Balb/c mouse splenocytes infected with Leishmania donovani amastigote forms at 25 mg/kg, ip cotreated with 5 mg/kg, po miltefosine for 5 consecutive days measured on day 4 post last treatment by RT-PCR assay relative to control
Assay type: functional
In short: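 Infected BALB/c mice dosed for 5 consecutive days (test compound i.p. in 8% DMSO, miltefosine oral), n = 5 per group; splenocytes taken day 4 and day 7 post-treatment. Total RNA extracted and iNOS mRNA quantified by real-time PCR, normalized to mouse β-actin, expressed as fold change over uninfected controls.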

COc1ccc(C2C3=C(CCC3=O)Nc3c2c(-c2c[nH]c4ccccc24)nn3-c2ccc(Cl)c(Cl)c2)cc1OC (stereo unspecified)
fold change (FC): 11.8
